Results taken from ChEMBL document CHEMBL3808357, “Discovery of N-(3-((1-Isonicotinoylpiperidin-4-yl)oxy)-4-methylphenyl)-3-(trifluoromethyl)benzamide (CHMFL-KIT-110) as a Selective, Potent, and Orally Available Type II c-KIT Kinase Inhibitor for Gastrointestinal Stromal Tumors (GISTs)” (J Med Chem, 2016).

Assays:
[1] = Antiproliferative activity against human HL60 cells assessed as reduction in cell viability after 72 hrs by celltiter-glo/CCK8 assay; type: functional; details: HL-60, 72 h
Outline: (§1)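 Cells were seeded at 1 to 3 × 10⁴ cells/mL with serial compound concentrations and incubated 72 h at 37 °C, 5% CO₂. Viability was read by CellTiter-Glo luminescence or CCK-8 absorbance (450/655 nm). GI50 values are from triplicate testing. GIST-T1 and CHO were grown in DMEM/10% FBS; GIST-882, GIST-48B and MV4-11 in IMDM/10% FBS; other lines in RPMI 1640/10% FBS.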

[2] = tested on: Mast/stem cell growth factor receptor Kit (Homo sapiens), P10721 [V559D,T670I]; assay: Inhibition of Tel-fused cKIT T670I/V559D double mutant (unknown origin) transfected in mouse BAF3 cells assessed as decrease in cell proliferation after 72 hrs by celltiter-glo/CCK8 assay; type: cell-based
Mast/stem cell growth factor receptor Kit (Homo sapiens), P10721 [V559D,T670I], sequence (P10721 whole entry V559D/T670I, the tested form may be a part): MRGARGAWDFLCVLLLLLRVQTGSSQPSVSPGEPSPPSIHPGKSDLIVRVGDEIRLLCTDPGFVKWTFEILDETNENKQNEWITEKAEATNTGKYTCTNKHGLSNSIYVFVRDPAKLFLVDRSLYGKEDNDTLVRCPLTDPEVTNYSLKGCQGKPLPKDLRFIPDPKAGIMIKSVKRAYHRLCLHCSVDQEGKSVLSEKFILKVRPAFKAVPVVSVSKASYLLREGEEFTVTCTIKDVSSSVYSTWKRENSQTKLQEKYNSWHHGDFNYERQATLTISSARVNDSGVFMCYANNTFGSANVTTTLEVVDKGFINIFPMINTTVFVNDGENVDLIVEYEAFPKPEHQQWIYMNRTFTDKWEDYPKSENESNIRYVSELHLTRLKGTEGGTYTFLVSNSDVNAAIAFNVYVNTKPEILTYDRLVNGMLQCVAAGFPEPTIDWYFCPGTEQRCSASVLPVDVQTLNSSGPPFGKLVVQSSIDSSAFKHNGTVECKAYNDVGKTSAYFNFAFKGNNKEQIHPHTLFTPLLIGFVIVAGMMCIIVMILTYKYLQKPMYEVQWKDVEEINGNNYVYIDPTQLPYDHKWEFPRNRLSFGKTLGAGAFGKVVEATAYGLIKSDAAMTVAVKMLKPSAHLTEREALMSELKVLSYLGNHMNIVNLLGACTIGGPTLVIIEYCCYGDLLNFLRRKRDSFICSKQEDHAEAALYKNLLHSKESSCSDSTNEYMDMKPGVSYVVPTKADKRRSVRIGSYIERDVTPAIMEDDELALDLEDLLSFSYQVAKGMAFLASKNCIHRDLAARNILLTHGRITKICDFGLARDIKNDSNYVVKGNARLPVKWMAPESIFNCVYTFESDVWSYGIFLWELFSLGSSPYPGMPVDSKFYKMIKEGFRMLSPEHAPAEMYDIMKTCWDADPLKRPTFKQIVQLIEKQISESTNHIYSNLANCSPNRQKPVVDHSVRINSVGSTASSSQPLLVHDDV
Outline: (§2)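 Stable BaF3 lines made by retroviral transduction with mutagenized TEL-KIT MSCV vectors, puromycin selection 48 h, then gradual IL-3 withdrawal until IL-3-independent; grown in RPMI 1640 with 10% FBS. Cells at 1 to 3 × 10⁴ cells/mL exposed to a concentration series for 72 h; viability read by CellTiter-Glo luminescence or CCK-8 absorbance (450/655 nm); GI50 from triplicate testing.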

[3] = Antiproliferative activity against human Rec1 cells assessed as reduction in cell viability after 72 hrs by celltiter-glo/CCK8 assay; type: functional; details: Rec1, 72 h; outline: as §1
[4] = Antiproliferative activity against CHL cells assessed as reduction in cell viability after 72 hrs by celltiter-glo/CCK8 assay; type: cell-based, Cricetulus griseus; details: chinese hamster; outline: as §1
K562 = assay: Antiproliferative activity against BCR-ABL dependent human K562 cells assessed as reduction in cell viability after 72 hrs by celltiter-glo/CCK8 assay; type: functional; details: K562, 72 h; outline: as §1
[5] = Antiproliferative activity against human GIST48B cells assessed as reduction in cell viability after 72 hrs by celltiter-glo/CCK8 assay; type: functional; outline: as §1
[6] = biological target: Mast/stem cell growth factor receptor Kit (Homo sapiens) (UniProt P10721); assay: Inhibition of Tel-fused cKIT (unknown origin) transfected in mouse BAF3 cells assessed as decrease in cell proliferation after 72 hrs by celltiter-glo/CCK8 assay; type: cell-based; outline: as §1
Mast/stem cell growth factor receptor Kit (Homo sapiens), sequence (P10721 whole entry, the tested form may be a part): as the sequence (P10721 whole entry V559D/T670I, the tested form may be a part) above, with D559V, I670T counted along it

[7] = tested on: Mast/stem cell growth factor receptor Kit (Homo sapiens), P10721 [N822K]; assay: Inhibition of Tel-fused cKIT N822K mutant (unknown origin) transfected in mouse BAF3 cells assessed as decrease in cell proliferation after 72 hrs by celltiter-glo/CCK8 assay; type: cell-based
Mast/stem cell growth factor receptor Kit (Homo sapiens), P10721 [N822K], sequence (P10721 whole entry N822K, the tested form may be a part): as the sequence (P10721 whole entry V559D/T670I, the tested form may be a part) above, with D559V, I670T, N822K counted along it

[8] = tested on: Mast/stem cell growth factor receptor Kit (Homo sapiens), P10721 [V654A]; assay: Inhibition of Tel-fused cKIT V654A mutant (unknown origin) transfected in mouse BAF3 cells assessed as decrease in cell proliferation after 72 hrs by celltiter-glo/CCK8 assay; type: cell-based; outline: as §2
Mast/stem cell growth factor receptor Kit (Homo sapiens), P10721 [V654A], sequence (P10721 whole entry V654A, the tested form may be a part): as the sequence (P10721 whole entry V559D/T670I, the tested form may be a part) above, with D559V, V654A, I670T counted along it

MV4-11 = assay: Antiproliferative activity against FLT3-ITD dependent human MV4-11 cells assessed as reduction in cell viability after 72 hrs by celltiter-glo/CCK8 assay; type: functional; details: MV4-11, 72 h; outline: as §1
[9] = Antiproliferative activity against human U937 cells assessed as reduction in cell viability after 72 hrs by celltiter-glo/CCK8 assay; type: functional; details: U-937, 72 h; outline: as §1
[10] = Antiproliferative activity against cKIT dependent human GIST882 cells assessed as reduction in cell viability after 72 hrs by celltiter-glo/CCK8 assay; type: functional; details: GIST882, 72 h; outline: as §1
[11] = biological target: Mast/stem cell growth factor receptor Kit (Homo sapiens) (UniProt P10721); assay: Inhibition of Tel-fused cKIT L567P mutant (unknown origin) transfected in mouse BAF3 cells assessed as decrease in cell proliferation after 72 hrs by celltiter-glo/CCK8 assay; type: cell-based
[12] = Antiproliferative activity against CHO cells assessed as reduction in cell viability after 72 hrs by celltiter-glo/CCK8 assay; type: cell-based, Cricetulus griseus; details: chinese hamster; outline: as §1
[13] = Antiproliferative activity against mouse BAF3 cells; type: cell-based
[14] = tested on: Mast/stem cell growth factor receptor Kit (Homo sapiens), P10721 [V559D,V654A]; assay: Inhibition of Tel-fused cKIT V559D/V654A double mutant (unknown origin) transfected in mouse BAF3 cells assessed as decrease in cell proliferation after 72 hrs by celltiter-glo/CCK8 assay; type: cell-based; outline: as §2
Mast/stem cell growth factor receptor Kit (Homo sapiens), P10721 [V559D,V654A], sequence (P10721 whole entry V559D/V654A, the tested form may be a part): as the sequence (P10721 whole entry V559D/T670I, the tested form may be a part) above, with V654A, I670T counted along it

[15] = Antiproliferative activity against cKIT dependent human GISTT1 cells assessed as reduction in cell viability after 72 hrs by celltiter-glo/CCK8 assay; type: functional; details: GISTT1, 72 h; outline: as §1
[16] = Antiproliferative activity against FLT3-ITD dependent human MOLM14 cells assessed as reduction in cell viability after 72 hrs by celltiter-glo/CCK8 assay; type: functional; details: MOLM-14, 72 h; outline: as §1
[17] = tested on: Mast/stem cell growth factor receptor Kit (Homo sapiens), P10721 [V559D]; assay: Inhibition of Tel-fused cKIT V559D mutant (unknown origin) transfected in mouse BAF3 cells assessed as decrease in cell proliferation after 72 hrs by celltiter-glo/CCK8 assay; type: cell-based; outline: as §2
Mast/stem cell growth factor receptor Kit (Homo sapiens), P10721 [V559D], sequence (P10721 whole entry V559D, the tested form may be a part): as the sequence (P10721 whole entry V559D/T670I, the tested form may be a part) above, with I670T counted along it

[18] = tested on: Mast/stem cell growth factor receptor Kit (Homo sapiens), P10721 [D816V]; assay: Inhibition of Tel-fused cKIT D816V mutant (unknown origin) transfected in mouse BAF3 cells assessed as decrease in cell proliferation after 72 hrs by celltiter-glo/CCK8 assay; type: cell-based; outline: as §2
Mast/stem cell growth factor receptor Kit (Homo sapiens), P10721 [D816V], sequence (P10721 whole entry D816V, the tested form may be a part): as the sequence (P10721 whole entry V559D/T670I, the tested form may be a part) above, with D559V, I670T, D816V counted along it

[19] = Antiproliferative activity against BCR-ABL dependent human KU812 cells assessed as reduction in cell viability after 72 hrs by celltiter-glo/CCK8 assay; type: functional; details: KU812, 72 h; outline: as §1
[20] = tested on: Mast/stem cell growth factor receptor Kit (Homo sapiens), P10721 [T670I]; assay: Inhibition of Tel-fused cKIT T670I mutant (unknown origin) transfected in mouse BAF3 cells assessed as decrease in cell proliferation after 72 hrs by celltiter-glo/CCK8 assay; type: cell-based; outline: as §2
Mast/stem cell growth factor receptor Kit (Homo sapiens), P10721 [T670I], sequence (P10721 whole entry T670I, the tested form may be a part): as the sequence (P10721 whole entry V559D/T670I, the tested form may be a part) above, with D559V counted along it

[21] = Antiproliferative activity against human BCR-ABL dependent MEG01 cells assessed as reduction in cell viability after 72 hrs by celltiter-glo/CCK8 assay; type: functional; details: MEG-01, 72 h

SMILES | GI50 (K562) [nM] | GI50 [6] [nM] | GI50 [13] [nM] | other results
Cc1ccc(NC(=O)c2cccc(C(F)(F)F)n2)cc1OC1CCN(C(=O)c2cccnc2)CC1 | > 10000 | > 10000 | > 10000 | 
Cc1ccc(NC(=O)c2ccc3c(c2)OCO3)cc1OC1CCN(C(=O)c2cccnc2)CC1 | > 10000 | 4800 | > 10000 | 
Cc1ccc(NC(=O)c2cccc(C(F)(F)F)c2)cc1OCCNC(=O)c1ccno1 | > 10000 | 9970 | > 10000 | 
Cc1ccc(NC(=O)c2cnc3ccccc3c2)cc1OC1CCN(C(=O)c2cccnc2)CC1 | > 10000 | 5550 | > 10000 | 
COc1ccc(NC(=O)c2cccc(C(F)(F)F)c2)cc1OC1CCN(C(=O)c2cccnc2)CC1 | > 10000 | > 10000 | > 10000 | 
O=C(Nc1cccc(OC2CCN(C(=O)c3cccnc3)CC2)c1)c1cccc(C(F)(F)F)c1 | > 10000 | 490 | > 10000 | 
COc1cccc(C(=O)Nc2ccc(C)c(OC3CCN(C(=O)c4cccnc4)CC3)c2)c1 | > 10000 | 1480 | > 10000 | 
CCC(=O)N1CCC(Oc2cc(NC(=O)c3cccc(C(F)(F)F)c3)ccc2C)CC1 | > 10000 | 1550 | > 10000 | 
Cc1ccc(NC(=O)c2cccc(C(F)(F)F)n2)cc1OC1CCN(C(=O)c2ccno2)CC1 | > 10000 | > 10000 | > 10000 | 
Cc1ccc(NC(=O)c2cc(C(C)(C)C)on2)cc1OC1CCN(C(=O)c2cccnc2)CC1 | 9920 | 340 | > 10000 | 
O=C(Nc1cccc(OC2CCCN(C(=O)c3ccno3)C2)c1)c1cccc(C(F)(F)F)c1 (configuration not stated) | > 10000 | > 10000 | > 10000 | 
Cc1ccc(NC(=O)c2cccc(C(F)(F)F)c2)cc1OC1CCN(C(=O)c2ccccn2)CC1 | > 10000 | 330 | > 10000 | 
Cc1ccc(NC(=O)c2cccc(C(F)(F)F)c2)cc1OCCNC(=O)c1cccnc1 | > 10000 | 7940 | > 10000 | 
O=C(Nc1cccc(OC2CCCN(C(=O)c3cccnc3)C2)c1)c1cccc(C(F)(F)F)c1 (configuration not stated) | > 10000 | 8070 | 8070 | 

The next compounds have a lower GI50 (K562) than those just listed; values first:

GI50 (K562) [nM] | GI50 [6] [nM] | SMILES | GI50 [13] [nM] | other results
120 | 400 | Cc1ccc(NC(=O)c2ccc(CN3CCN(C)CC3)cc2)cc1Nc1nccc(-c2cccnc2)n1 [IMATINIB] | > 10000 | GI50 [1]: > 10000 nM; GI50 [2]: 6670 nM; GI50 [3]: > 10000 nM; GI50 at 72 h [4]: > 10000 nM; GI50 [5]: > 10000 nM; GI50 [7]: 1290 nM; GI50 [8]: 2490 nM; GI50 (MV4-11): > 10000 nM; GI50 [9]: > 10000 nM; GI50 [10]: 14 nM; GI50 [11]: 100 nM; GI50 at 72 h [12]: > 10000 nM; GI50 [14]: 3000 nM; GI50 [15]: 8 nM; GI50 [16]: > 10000 nM; GI50 [17]: 39 nM
5850 | 83 | Cc1ccc(NC(=O)c2ccc(C)c(C(F)(F)F)c2)cc1OC1CCN(C(=O)c2cccnc2)CC1 | 5470 | 
8360 | 620 | C=CC(=O)N1CCC(Oc2cc(NC(=O)c3cccc(C(F)(F)F)c3)ccc2C)CC1 | > 10000 | 
1000 | 78 | CCN(CC)CCNC(=O)c1c(C)[nH]c(/C=C2\C(=O)Nc3ccc(F)cc32)c1C [SUNITINIB] | 2780 | GI50 [1]: 1 nM; GI50 [2]: 53 nM; GI50 [3]: 870 nM; GI50 at 72 h [4]: 2480 nM; GI50 [5]: 2010 nM; GI50 [18]: 1380 nM; GI50 [8]: 20 nM; GI50 (MV4-11): 1 nM; GI50 [19]: 1100 nM; GI50 [20]: 2 nM; GI50 [9]: 1700 nM; GI50 [10]: 110 nM; GI50 at 72 h [12]: 2030 nM; GI50 [15]: 41 nM; GI50 [16]: 5 nM; GI50 [17]: 9 nM; GI50 [21]: 1200 nM
3660 | 160 | Cc1ccc(NC(=O)c2cc(Cl)cc(C(F)(F)F)c2)cc1OC1CCN(C(=O)c2cccnc2)CC1 | > 10000 | 
1960 | 65 | Cc1ccc(NC(=O)c2ccc(C)c(C(F)(F)F)c2)cc1OC1CCN(C(=O)c2ccno2)CC1 | 8940 | 
2940 | 110 | Cc1ccc(NC(=O)c2cccc(C(F)(F)F)c2)cc1OC1CCN(C(=O)c2cccnc2)CC1 | > 10000 | 
2800 | 960 | O=C(Nc1ccc(Cl)c(OC2CCN(C(=O)c3cccnc3)CC2)c1)c1cccc(C(F)(F)F)c1 | > 10000 | 
5240 | 100 | Cc1ccc(NC(=O)c2ccc(C)c(C(F)(F)F)c2)cc1OC1CCN(C(=O)c2cncs2)CC1 | > 10000 | 
4560 | 150 | Cc1ccc(NC(=O)c2cc(F)cc(C(F)(F)F)c2)cc1OC1CCN(C(=O)c2cccnc2)CC1 | > 10000 | 
2320 | 31 | Cc1ccc(NC(=O)c2ccc(C)c(C(F)(F)F)c2)cc1OC1CCN(C(=O)c2ccncc2)CC1 | 6390 | 
160 | 220 | Cc1ccc(NC(=O)c2cccc(C(F)(F)F)c2)cc1OC1CCN(C(=O)c2ccno2)CC1 | > 10000 | 
1950 | 150 | Cc1ccc(NC(=O)c2cc(Cl)cc(C(F)(F)F)c2)cc1OC1CCN(C(=O)c2ccno2)CC1 | > 10000 | 
780 | 2600 | Cc1ccc(NC(=O)Nc2ccc(Cl)c(C(F)(F)F)c2)cc1OC1CCN(C(=O)c2cccnc2)CC1 | 3300 | 
